Screening results: PubChem, several laboratories
PostGolgi yeast: growth inhibition of a yeast mutant, post-Golgi transport screen; post-Golgi transport phenotypic cell assay; inhibition, % at 10 µM; 0.9% of 98,000 active; AID 739;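 further: yeast cells grown in 1536-well plates; yeast grown about 18 h at 30C before absorbance read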
PostGolgi ctrl: growth of the yeast control strain, post-Golgi counter-screen. efflux-deficient yeast background strain, growth absorbance A615, 16 h. inhibition, % at 10 µM. 5% of 98,000 active. AID 738
E coli WT exp: E. coli BW25113 growth inhibition, expanded screen; OD600 absorbance; AID 710; growth inhibition, % at 100 µM; 0.15% of 98,000 active;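 active means growth inhibition above about 50% at one test dose, limit read from the data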;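 further: growth measured after 20 h incubation at 37 °C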
tolC growth inh: blocks growth of E. coli BW25113 tolC mutant | OD615 | growth inhibition, % at 10 µM (by protocol) | 2.2% of 65,000 active | AID 573;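 active means growth inhibition at or above a cutoff equal to the mean over every tested compound plus 3 SD, cut at about 60% in these data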;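 further: growth measured after 20 h incubation at 37 °C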
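Assay system: tolC-deleted E. coli BW25113. Medium: kanamycin-containing LB broth (50 µg/mL). Dosing: 10 µM final, single dose. Timing: bacterial growth with compound for 20 h at 37 °C. Detection: A615 absorbance measurement. Read-out basis: growth inhibition in percent.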
Cav3 T inh: human Cav3.2 channel inhibition, primary screen; B-score at 10 µM; O95180; AID 449739; 4% of 100,000 active; Cav3.2-expressing cells, Fluo-4 calcium fluorescence FDSS; stronger effect = lower value;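 active means single-dose well whose peak fluorescence ratio is a statistical outlier from its plate by either plate-standardised score or position-corrected B-score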
The depositor's hits bear a star; / = not tested or not shown. Sampled rows, rich in hits. Any-hit rate of the full collection: about 8.4%. Unless noted, no stated cut-off is given here; in the data, active means inhibition above about 30%; inactive means the rest.

SMILES	PostGolgi yeast	PostGolgi ctrl	E coli WT exp	tolC growth inh	Cav3 T inh
Cc1ccc(OCC(=O)N2CCCCC2)c(Br)c1	0	4	7	12	0.35
CCSc1nc2cc(OC)c(OC)cc2c(=O)n1CCc1ccccc1	-6	22	-14	/	-1.4
COc1ccc(Cn2c(SCc3ccccc3C)nc3cc(OC)c(OC)cc3c2=N)cc1	-1	67*	11	/	0.061
CCOC(=O)C1C(=O)NC(C)C1c1ccccc1 (stereo not drawn)	20	5	0	-5	-0.17
CC(C)(C)c1cc2cccnc2n1Cc1cccc(Cl)c1	3	10	17	/	/
CCCc1cc(C(=O)NCC(C)C)no1	-1	5	-3	-7	0.95
COc1ccccc1N1CCN(CCCNC(=O)Nc2ccccc2C)CC1	0	1	6	-16	0.56
CN1/C(=C/C=N/n2cnnc2)C(C)(C)c2ccccc21	-7	11	0	-7	0.11
CC(=O)c1ccccc1OCCn1nnc(-c2ccc(C)cc2)n1	/	/	/	24	-5.1*
COC(=O)C1=C(C(=O)OC)[C@@H]2N(C)c3ccccc3[C@@]23C[C@@H](C(=O)OC)N(C(=O)COCc2ccccc2)C3=N1	/	/	/	/	0.042
COc1ccc(-c2cc(C(=O)N3CC4(C)CC3CC(C)(C)C4)no2)cc1 (stereo not drawn)	-11	34*	-4	65*	-1.4
COC(=O)C1=NN(C(=O)c2ccccc2)C(C)(O)C1 (stereo not drawn)	-5	9	0	/	-0.075
COc1ccc(NC(=S)NC(NC(=O)c2cccc(Cl)c2)C(Cl)(Cl)Cl)c([N+](=O)[O-])c1 (stereo not drawn)	/	/	/	/	-4.9*
CC(C)C(=O)Nc1nnc(CCN2CCOCC2)s1	1	7	7	/	0.51
Cc1cccc(Nc2ccccc2C(=O)OCC(=O)N(C)C2CCS(=O)(=O)C2)c1C (stereo not drawn)	4	7	10	/	-3.4*
COC(=O)C(C(=O)OC)C(C[N+](=O)[O-])c1ccc(OC)c(OC)c1 (stereo not drawn)	-4	33*	-3	/	1.6
CCCCn1c2nc3ccccc3nc2c2c(=O)n(C(C)CC)cnc21 (stereo not drawn)	37*	23	-2	5	0.092
Cc1cccn2c(=O)c3cc(C(=O)NCc4ccco4)c(=N)n(CCc4ccccc4)c3nc12	/	/	/	65*	/
Cc1ccccc1Cn1nc(C)c(NC(=O)c2noc3c2CCc2ccccc2-3)c1C	25	38*	-17	68*	-6.9*
CCN(C(=O)c1ccc(C(C)(C)C)cc1)c1nnc(Cn2nnc3ccccc32)s1	-2	43*	-10	62*	-8*
CC1CC(C)CN(C(=O)Cn2c(SCC(=O)N3CCc4ccccc4C3)nc3ccccc32)C1 (stereo not drawn)	/	/	/	/	-8.4*
Cc1sc(NC(=O)CN(Cc2ccc(F)cc2)C(=O)C(C)C)c(C(N)=O)c1C	-7	5	-5	/	/
O=C(CSc1nc(C2CC2)nc2ccccc12)N1c2ccccc2Sc2ccc(C(F)(F)F)cc21	-3	1	-4	/	-1.8
CC1CCCCN1C(=O)Cn1c(=O)n(CCC(=O)NCc2ccco2)c(=O)c2sccc21 (stereo not drawn)	2	-9	-3	-20	1.4
CCNc1nc2c(c(=O)n(Cc3ccccc3)c(=O)n2C)n1Cc1ccccc1	-1	30*	-6	33	-1.8
SMILES	PostGolgi yeast	PostGolgi ctrl	E coli WT exp	tolC growth inh	Cav3 T inh
CCN(C1CCCCC1)S(=O)(=O)c1ccc(OC)c(C)c1	14	35*	5	92*	-6.3*
CCCC1(CCC)NC(=O)N(CC(=O)Nc2ccccc2OC)C1=O	2	12	1	-4	0.28
CCOC(=O)C1=NN(c2cccc(C)c2)C2(S1)SC(C(C)=O)=C(C)N2c1ccccc1 (stereo not drawn)	-4	20	-23	/	-3.5*
Cc1ccc(CNc2ncnc3c2cnn3-c2ccccc2)cc1	-10	0	-4	-33	0.082
C=CCn1c(SCC(O)Cn2c3ccccc3c3ccccc32)nnc1-c1ccco1 (stereo not drawn)	-8	46*	-22	81*	-2.8
CCOC(=O)Nc1cc(=O)c2ccccc2o1	-6	43*	-2	-7	-0.6
CCOC(=O)c1cccc(NC(=O)CN(c2ccc(OC)cc2)S(=O)(=O)c2c(C)noc2C)c1	-8	18	-13	41	-4.9*
CCOc1ccc(C2Sc3ccccc3NC3=C2C(=O)OC3)cc1 (stereo not drawn)	-1	22	5	/	-4.1*
O=C(CCc1ccccc1)Nc1nc2n(n1)C(c1ccc(Cl)cc1)CC(=O)N2 (stereo not drawn)	-4	46*	-4	/	-1.2
COc1cc(-c2nnc3sc(-c4ccccn4)nn23)cc(OC)c1OC	/	/	/	11	/
CCCSc1nc(N)cc(=O)[nH]1	-4	1	6	-8	0.074
